From ChEMBL document CHEMBL1122701, “Antiestrogens. 2. Structure-activity studies in a series of 3-aroyl-2-arylbenzo[b]thiophene derivatives leading to [6-hydroxy-2-(4-hydroxyphenyl)benzo[b]thien-3-yl] [4-[2-(1-piperidinyl)ethoxy]-phenyl]methanone hydrochloride (LY156758), a remarkably effective estrogen antagonist with only minimal …” (1984)
Several values for one entry are separate records, joined by “and”; a condition that tells them apart may be missing. Equal values may be shown once.

Columns and labels:
Rattus norvegicus [1] = organism: Rattus norvegicus; assay: The compound was tested for anti-uterotrophic activity in immature rats(Dosage 10 microg); type: functional
Procedure, shortened: (§1)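 Holtzman rats, immature (19-20 days, 40-45 g), in groups of six. Each rat received estradiol 1 µg/day sc in corn oil plus compound sc in corn oil as a daily per-rat dose, for 3 days. Rats killed on day 4. Inhibition of estradiol-driven uterine wet weight (weighed to 0.1 mg).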

Rattus norvegicus [2] = organism: Rattus norvegicus; assay: The compound was tested for uterotropic activity in immature rats(Dosage 10 ug); type: functional
Procedure, shortened: (§2)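 Holtzman rats, immature (19-20 days, 40-45 g), in groups of six. Compound given subcutaneously in corn oil as a daily per-rat dose for 3 days. Rats killed on day 4 and uterine wet weight recorded to the nearest 0.1 mg.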

Rattus norvegicus [3] = organism: Rattus norvegicus; assay: The compound was tested for anti-uterotrophic activity in immature rats(Dosage 100 ug); type: functional; procedure, shortened: as §1
Rattus norvegicus [4] = organism: Rattus norvegicus; assay: The compound was tested for uterotropic activity in immature rats(Dosage 1 ug); type: functional; procedure, shortened: as §2
Rattus norvegicus [5] = organism: Rattus norvegicus; assay: The compound was tested for uterotropic activity in immature rats(Dosage 1000 ug); type: functional; procedure, shortened: as §2
Rattus norvegicus [6] = organism: Rattus norvegicus; assay: The compound was tested for uterotropic activity in immature rats(Dosage 100 ug); type: functional; procedure, shortened: as §2
Rattus norvegicus [7] = organism: Rattus norvegicus; assay: The compound was tested for anti-uterotrophic activity in immature rats(Dosage 1000 ug); type: functional; procedure, shortened: as §1
Rattus norvegicus [8] = organism: Rattus norvegicus; assay: The compound was tested for anti-uterotrophic activity in immature rats(Dosage 1 ug); type: functional; procedure, shortened: as §1
Rattus norvegicus [9] = assay: The compound was tested for no of tumors without change at 1 mg/kg dose after peroral administration (experiment-I); type: functional; conditions: route oral
Procedure, shortened: (§3)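 DMBA-induced mammary tumors in female Sprague-Dawley rats. Compound given orally twice daily in PEG-400:water (1:1) for 21 days; controls received vehicle alone. Tumors measured by caliper at start and weekly; area is largest × smallest diameter. Tumors scored as complete or partial remission, no change or progression. Mean ± SE.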

Rattus norvegicus [10] = assay: The compound was tested for the % change of tumor area at 1 mg/kg dose after peroral administration (experiment-I); type: functional; conditions: route oral; procedure, shortened: as §3
Rattus norvegicus [11] = assay: The compound was tested for the no of tumors at 1 mg/kg dose start of the experiment after peroral administration (experiment-I); type: functional; conditions: route oral; procedure, shortened: as §3
Rattus norvegicus [12] = assay: The compound was tested for the % change of tumor area at 10 mg/kg dose after peroral administration (experiment-2); conditions: route oral
Rattus norvegicus [13] = assay: The compound was tested for no of tumors with partial remission at 1 mg/kg dose after peroral administration (experiment-I); type: functional; conditions: route oral; procedure, shortened: as §3
Rattus norvegicus [14] = assay: The compound was tested for the growth of mammary tumors in rats at 1 mg/kg dose after peroral administration at the end of the exp-1; type: functional; conditions: route oral; procedure, shortened: as §3
Rattus norvegicus [15] = assay: The compound was tested for no of tumors with partial remission at 10 mg/kg dose after peroral administration (experiment-I); type: functional; conditions: route oral; procedure, shortened: as §3
Rattus norvegicus [16] = assay: The compound was tested for the progression of no of tumors at 1 mg/kg dose after peroral administration (experiment-I); type: functional; conditions: route oral; procedure, shortened: as §3
Rattus norvegicus [17] = assay: The compound was tested for the no of tumors at 10 mg/kg dose finish of the experiment after peroral administration (experiment-2); type: functional; conditions: route oral; procedure, shortened: as §3
Rattus norvegicus [18] = assay: The compound was tested for no of tumors without change at 10 mg/kg dose after peroral administration (experiment-2); type: functional; conditions: route oral; procedure, shortened: as §3
Rattus norvegicus [19] = assay: The compound was tested for no of tumors without change at 10 mg/kg dose after peroral administration (experiment-I); type: functional; conditions: route oral; procedure, shortened: as §3
Rattus norvegicus [20] = assay: The compound was tested for no of tumors with complete remission at 1 mg/kg dose after peroral administration (experiment-I); type: functional; conditions: route oral; procedure, shortened: as §3
Rattus norvegicus [21] = assay: The compound was tested for the progression of no of tumors at 10 mg/kg dose after peroral administration (experiment-2); type: functional; conditions: route oral; procedure, shortened: as §3
Rattus norvegicus [22] = assay: The compound was tested for the no of tumors at 10 mg/kg dose start of the experiment after peroral administration (experiment-I); type: functional; conditions: route oral; procedure, shortened: as §3
Rattus norvegicus [23] = assay: The compound was tested for the no of tumors at 10 mg/kg dose finish of the experiment after peroral administration (experiment-I); type: functional; conditions: route oral; procedure, shortened: as §3
Rattus norvegicus [24] = assay: The compound was tested for no of tumors with complete remission at 10 mg/kg dose after peroral administration (experiment-I); type: functional; conditions: route oral; procedure, shortened: as §3
Rattus norvegicus [25] = assay: The compound was tested for the no of tumors at 1 mg/kg dose finish of the experiment after peroral administration (experiment-I); type: functional; conditions: route oral; procedure, shortened: as §3
Rattus norvegicus [26] = assay: The compound was tested for no of tumors with partial remission at 10 mg/kg dose after peroral administration (experiment-2); type: functional; conditions: route oral; procedure, shortened: as §3
Rattus norvegicus [27] = assay: The compound was tested for the no of tumors at 10 mg/kg dose start of the experiment after peroral administration (experiment-2); type: functional; conditions: route oral; procedure, shortened: as §3
Rattus norvegicus [28] = assay: The compound was tested for the progression of no of tumors at 10 mg/kg dose after peroral administration (experiment-I); type: functional; conditions: route oral; procedure, shortened: as §3
Rattus norvegicus [29] = assay: The compound was tested for no of tumors with complete remission at 10 mg/kg dose after peroral administration (experiment-2); type: functional; conditions: route oral; procedure, shortened: as §3
Rattus norvegicus [30] = assay: The compound was tested for serum LH level in rats at 1 mg/kg dose after peroral administration; type: functional, organism-based; set-up: dose 1 mg/kg
Rattus norvegicus [31] = assay: The compound was tested for serum prolactin level in rats at 10 mg/kg dose after peroral administration; type: functional, organism-based; set-up: dose 10 mg/kg
Rattus norvegicus [32] = assay: The compound was tested for serum prolactin level in rats at 1 mg/kg dose after peroral administration; type: functional, organism-based; set-up: dose 1 mg/kg
Rattus norvegicus [33] = assay: The compound was tested for serum prolactin level in rats at 1 mg/kg dose after peroral administration exp1; type: functional, organism-based; set-up: dose 1 mg/kg
Rattus norvegicus [34] = assay: The compound was tested for the growth of mammary tumors in rats at 10 mg/kg dose after peroral administration at the end of the exp-2; type: functional; conditions: route oral; procedure, shortened: as §3
Rattus norvegicus [35] = assay: The compound was tested for the growth of tumors at 10 mg/kg dose finish of the experiment after peroral administration (experiment-2); type: functional; conditions: route oral; procedure, shortened: as §3
Rattus norvegicus [36] = assay: The compound was tested for the growth of tumors at 10 mg/kg dose start of the experiment after peroral administration (experiment-2); type: functional; conditions: route oral; procedure, shortened: as §3
Rattus norvegicus [37] = organism: Rattus norvegicus; assay: The compound was tested for uterotropic activity in immature rats(Dosage 0.1 ug); type: functional; procedure, shortened: as §2

## CC(C)N(CCOc1ccc(C(=O)c2c(-c3ccc(O)cc3)sc3cc(O)ccc23)cc1)C(C)C
Rattus norvegicus [1]
  Mean uterine weight: 58.7 mg
Rattus norvegicus [2]
  Mean uterine weight: 50 mg
Rattus norvegicus [3]
  Mean uterine weight: 69.5 mg
Rattus norvegicus [4]
  Mean uterine weight: 37.3 mg
Rattus norvegicus [5]
  Mean uterine weight: 60.4 mg
Rattus norvegicus [6]
  Mean uterine weight: 62.1 mg
Rattus norvegicus [7]
  Mean uterine weight: 70.2 mg
Rattus norvegicus [8]
  Mean uterine weight: 60.1 mg

## CN(C)CCOc1ccc(C(=O)c2c(-c3ccc(O)cc3)sc3cc(O)ccc23)cc1
Rattus norvegicus [1]
  Mean uterine weight: 54.3 mg
Rattus norvegicus [2]
  Mean uterine weight: 55 mg
Rattus norvegicus [3]
  Mean uterine weight: 64.7 mg
Rattus norvegicus [4]
  Mean uterine weight: 44.6 mg
Rattus norvegicus [5]
  Mean uterine weight: 71.5 mg
Rattus norvegicus [6]
  Mean uterine weight: 66 mg
Rattus norvegicus [7]
  Mean uterine weight: 70.8 mg
Rattus norvegicus [8]
  Mean uterine weight: 54.7 mg

## Cl.O=C(c1ccc(OCCN2CCCCC2)cc1)c1c(-c2ccc(O)cc2)sc2cc(O)ccc12 [RALOXIFENE HYDROCHLORIDE]
Rattus norvegicus [9]
  No. of tumours: 4
Rattus norvegicus [10]
  % change tumor area: 132% and 378%
Rattus norvegicus [11]
  No. of tumours: 9
Rattus norvegicus [12]
  % change tumor area: 417%
Rattus norvegicus [13]
  No. of tumours: 2
Rattus norvegicus [14]
  Tumor area: 33.3 mm**2 and <77.3 mm**2
Rattus norvegicus [15]
  No. of tumours: 2
Rattus norvegicus [16]
  No. of tumours: 2
Rattus norvegicus [17]
  No. of tumours: 5
Rattus norvegicus [18]
  No. of tumours: 1
Rattus norvegicus [19]
  No. of tumours: 2
Rattus norvegicus [20]
  No. of tumours: 1
Rattus norvegicus [21]
  No. of tumours: 2
Rattus norvegicus [22]
  No. of tumours: 9
Rattus norvegicus [23]
  No. of tumours: 13
Rattus norvegicus [24]
  No. of tumours: 1
Rattus norvegicus [25]
  No. of tumours: 9
Rattus norvegicus [26]
  No. of tumours: 2
Rattus norvegicus [27]
  No. of tumours: 9
Rattus norvegicus [28]
  No. of tumours: 4
Rattus norvegicus [29]
  No. of tumours: 4

## O=C(c1ccc(OCCN2CCCCCC2)cc1)c1c(-c2ccc(O)cc2)sc2cc(O)ccc12
Rattus norvegicus [1]
  Mean uterine weight: 52.7 mg
Rattus norvegicus [2]
  Mean uterine weight: 46.6 mg
Rattus norvegicus [3]
  Mean uterine weight: 39.7 mg
Rattus norvegicus [4]
  Mean uterine weight: 52.7 mg
Rattus norvegicus [5]
  Mean uterine weight: 40.1 mg
Rattus norvegicus [6]
  Mean uterine weight: 43.9 mg
Rattus norvegicus [7]
  Mean uterine weight: 36.7 mg
Rattus norvegicus [8]
  Mean uterine weight: 56.3 mg

## O=C(c1ccc(OCCN2CCCCC2)cc1)c1c(-c2ccc(O)cc2)sc2cc(O)ccc12
Rattus norvegicus [30]
  Serum LH level: 3.08e-05 mg/mL and 2.77e-05 mg/mL
Rattus norvegicus [31]
  Serum prolactin level: 0.000711 mg/mL
Rattus norvegicus [32]
  Serum prolactin level: 7.24e-05 mg/mL
Rattus norvegicus [33]
  Serum prolactin level: 0.000204 mg/mL

## O=C(c1ccc(OCCN2CCCC2)cc1)c1c(-c2ccc(O)cc2)sc2cc(O)ccc12 [LY-117018]
Rattus norvegicus [1]
  Mean uterine weight: 44.5 mg
Rattus norvegicus [2]
  Mean uterine weight: 46.6 mg
Rattus norvegicus [3]
  Mean uterine weight: 42.7 mg
Rattus norvegicus [4]
  Mean uterine weight: 55.1 mg
Rattus norvegicus [5]
  Mean uterine weight: 40.7 mg
Rattus norvegicus [6]
  Mean uterine weight: 43.9 mg
Rattus norvegicus [7]
  Mean uterine weight: 36.1 mg
Rattus norvegicus [8]
  Mean uterine weight: 61.7 mg

## CCN(CC)CCOc1ccc(C(=O)c2c(-c3ccc(O)cc3)sc3cc(O)ccc23)cc1
Rattus norvegicus [1]
  Mean uterine weight: 61.3 mg
Rattus norvegicus [2]
  Mean uterine weight: 53.6 mg
Rattus norvegicus [3]
  Mean uterine weight: 66.4 mg
Rattus norvegicus [4]
  Mean uterine weight: 45.4 mg
Rattus norvegicus [5]
  Mean uterine weight: 66.5 mg
Rattus norvegicus [6]
  Mean uterine weight: 67.6 mg
Rattus norvegicus [7]
  Mean uterine weight: 66 mg
Rattus norvegicus [8]
  Mean uterine weight: 56.2 mg

## CC/C(=C(\c1ccccc1)c1ccc(OCCN(C)C)cc1)c1ccccc1 [TAMOXIFEN]
Rattus norvegicus [1]
  Mean uterine weight: 62.1 mg
Rattus norvegicus [2]
  Mean uterine weight: 64.8 mg
Rattus norvegicus [3]
  Mean uterine weight: 72.1 mg
Rattus norvegicus [12]
  % change tumor area: 7
Rattus norvegicus [34]
  Tumor area: 43.4 mm**2 and <46.4 mm**2
Rattus norvegicus [18]
  No. of tumours: 2
Rattus norvegicus [4]
  Mean uterine weight: 38.9 mg
Rattus norvegicus [21]
  No. of tumours: 3
Rattus norvegicus [31]
  Serum prolactin level: 0.000126 mg/mL
Rattus norvegicus [35]
  No. of tumours: 7
Rattus norvegicus [5]
  Mean uterine weight: 70.1 mg
Rattus norvegicus [6]
  Mean uterine weight: 65.6 mg
Rattus norvegicus [7]
  Mean uterine weight: 74.1 mg
Rattus norvegicus [8]
  Mean uterine weight: 64.1 mg
Rattus norvegicus [26]
  No. of tumours: 3
Rattus norvegicus [29]
  No. of tumours: 3
Rattus norvegicus [36]
  No. of tumours: 11

## C[C@]12CC[C@@H]3c4ccc(O)cc4CC[C@H]3[C@@H]1CC[C@@H]2O [ESTRADIOL]
Rattus norvegicus [37]
  Mean uterine weight: 82.3 mg

## O=C(c1ccc(OCCN2CCCCC2)cc1)c1c(-c2ccc(O)cc2)sc2cc(O)ccc12 [RALOXIFENE]
Rattus norvegicus [1]
  Mean uterine weight: 36.7 mg
Rattus norvegicus [2]
  Mean uterine weight: 42.2 mg
Rattus norvegicus [3]
  Mean uterine weight: 32.5 mg
Rattus norvegicus [4]
  Mean uterine weight: 48.6 mg
Rattus norvegicus [5]
  Mean uterine weight: 35.4 mg
Rattus norvegicus [6]
  Mean uterine weight: 42.7 mg
Rattus norvegicus [7]
  Mean uterine weight: 28.9 mg
Rattus norvegicus [8]
  Mean uterine weight: 48.7 mg
